Assays:
[1] = Half life (t1/2) value of the compound.; assay type: ADME
How it was run: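 Chemical hydrolysis followed by UV spectroscopy for 24 h at 20 °C in TRIS-HCl–Mg buffer (3.6 mM MgHPO4, 50 mM TRIS, pH 7.3); half-life of the compound reported in hours.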

[2] = target: T1, Muscarinic acetylcholine receptor M2 (Sus scrofa, UniProt P06199); experiment: Allosteric potency against the dissociation of radioligand [3H]N-methylscopolamine from the porcine cardiac Muscarinic acetylcholine receptor M2
T1 sequence (P06199 whole entry): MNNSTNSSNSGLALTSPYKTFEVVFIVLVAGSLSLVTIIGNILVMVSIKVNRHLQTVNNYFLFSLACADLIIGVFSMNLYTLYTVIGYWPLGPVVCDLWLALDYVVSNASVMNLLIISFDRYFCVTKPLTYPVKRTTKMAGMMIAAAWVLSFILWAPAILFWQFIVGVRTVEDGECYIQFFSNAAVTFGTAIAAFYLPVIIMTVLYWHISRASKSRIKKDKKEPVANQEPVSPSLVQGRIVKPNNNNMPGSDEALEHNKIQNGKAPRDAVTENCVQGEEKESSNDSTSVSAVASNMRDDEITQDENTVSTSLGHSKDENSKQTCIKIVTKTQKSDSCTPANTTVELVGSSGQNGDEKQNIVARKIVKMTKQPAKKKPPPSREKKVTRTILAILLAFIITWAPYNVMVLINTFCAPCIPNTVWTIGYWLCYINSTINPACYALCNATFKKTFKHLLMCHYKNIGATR
How it was run: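 Porcine ventricular membranes: homogenized in 0.32 M sucrose, spun at 300g then 80000g, resuspended in 50 mM Tris-HCl pH 7.4. Labeled with 0.2 nM [3H]NMS for 30 min in 2.6 mM MgHPO4/45 mM Tris-HCl, pH 7.3, 37 °C. Dissociation started with 1 µM atropine plus modulator, sampled up to 2 h (some two-point, 0 and 4 min), then filtered and counted. EC50 is the concentration halving monoexponential k-1 (4–6 concentrations).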

| half-life [1] [h] | EC50 [2] [µM] | Compound |
| --- | --- | --- |
| 14 | 2.69 | C[N+](C)(CCCC[N+](C)(C)CCCN1C(=O)c2ccccc2C1=O)CCCN1C(=O)c2ccccc2C1=O.[Br-].[Br-] |
|  | 0.63 | O=C1c2ccccc2C(=O)N1CCCC[n+]1ccc(CCCc2cc[n+](CCCCN3C(=O)c4ccccc4C3=O)cc2)cc1 |
| 17.4 | 1.39 | C[N+](C)(CCCCC[N+](C)(C)CCCN1C(=O)c2ccccc2C1=O)CCCN1C(=O)c2ccccc2C1=O.[Br-].[Br-] |
| 16.4 | 0.37 | C[N+](C)(CCCCCCC[N+](C)(C)CCCN1C(=O)c2ccccc2C1=O)CCCN1C(=O)c2ccccc2C1=O.[Br-].[Br-] |
| 35.2 | 0.57 | C[N+](C)(CCCCCCCC[N+](C)(C)CCCN1C(=O)c2ccccc2C1=O)CCCN1C(=O)c2ccccc2C1=O.[Br-].[Br-] |
|  | 50.8 | O=C1c2ccccc2C(=O)N1C[n+]1ccc(CCCc2cc[n+](CN3C(=O)c4ccccc4C3=O)cc2)cc1 |
|  | 0.51 | O=C1c2ccccc2C(=O)N1CO/N=C/c1cc[n+](CCC[n+]2ccc(/C=N/OCN3C(=O)c4ccccc4C3=O)cc2)cc1 |
|  | 0.45 | O=C1c2ccccc2C(=O)N1CCCO/N=C/c1cc[n+](CCCCCC[n+]2ccc(/C=N/OCCCN3C(=O)c4ccccc4C3=O)cc2)cc1 |
|  | 0.35 | O=C1c2ccccc2C(=O)N1CCCO/N=C/c1cc[n+](CCCC[n+]2ccc(/C=N/OCCCN3C(=O)c4ccccc4C3=O)cc2)cc1 |
|  | 8.82 | C[N+](C)(CCCN1C(=O)c2ccccc2C1=O)CCCN1C(=O)c2ccccc2C1=O |
|  | 1.9 | O=C1c2ccccc2C(=O)N1CO/N=C/c1cc[n+](CCCC[n+]2ccc(/C=N/OCN3C(=O)c4ccccc4C3=O)cc2)cc1 |
|  | 1.4 | O=C1c2ccccc2C(=O)N1CO/N=C/c1cc[n+](CCCCCC[n+]2ccc(/C=N/OCN3C(=O)c4ccccc4C3=O)cc2)cc1 |
|  | 2.34 | O=C1c2ccccc2C(=O)N1CCC[n+]1ccc(CCc2cc[n+](CCCN3C(=O)c4ccccc4C3=O)cc2)cc1 |
| 18 | 1.44 | C[N+](C)(CCCCCC[N+](C)(C)CCCN1C(=O)c2ccccc2C1=O)CCCN1C(=O)c2ccccc2C1=O.[Br-].[Br-] |
| 19.3 | 0.53 | C[N+](C)(CCCCCCCCCC[N+](C)(C)CCCN1C(=O)c2ccccc2C1=O)CCCN1C(=O)c2ccccc2C1=O.[Br-].[Br-] |
|  | 3.49 | O=C1c2ccccc2C(=O)N1CC[n+]1ccc(CCCc2cc[n+](CCN3C(=O)c4ccccc4C3=O)cc2)cc1 |
| 14.5 | 3.8 | C[N+](C)(CCCN1C(=O)c2ccccc2C1=O)CCC[N+](C)(C)CCCN1C(=O)c2ccccc2C1=O.[Br-].[Br-] |
|  | 0.51 | O=C1c2ccccc2C(=O)N1CCCO/N=C/c1cc[n+](CCCCC[n+]2ccc(/C=N/OCCCN3C(=O)c4ccccc4C3=O)cc2)cc1 |
|  | 4.87 | O=C1c2ccccc2C(=O)N1CCC[n+]1ccc(CCCc2cc[n+](CCCN3C(=O)c4ccccc4C3=O)cc2)cc1 |

| Compound | half-life [1] [h] | EC50 [2] [µM] |
| --- | --- | --- |
| O=C1c2ccccc2C(=O)N1CCCO/N=C/c1cc[n+](CCC[n+]2ccc(/C=N/OCCCN3C(=O)c4ccccc4C3=O)cc2)cc1 |  | 0.52 |
| O=C1c2ccccc2C(=O)N1CCCC[n+]1ccc(CCc2cc[n+](CCCCN3C(=O)c4ccccc4C3=O)cc2)cc1 |  | 0.47 |
| O=C1c2ccccc2C(=O)N1CCCC[n+]1ccc(-c2cc[n+](CCCCN3C(=O)c4ccccc4C3=O)cc2)cc1 |  | 4.65 |

Source: ChEMBL document CHEMBL1132599, “Bisquaternary ligands of the common allosteric site of M2 acetylcholine receptors: search for the minimum essential distances between the pharmacophoric elements” (J Med Chem, 1999)
